The values that follow come from ChEMBL document CHEMBL4513216, “Probing the Open Global Health Chemical Diversity Library for Multistage-Active Starting Points for Next-Generation Antimalarials” (ACS Infect Dis, 2020).

A short description of the data set: Toxicity liver stage against HepG2, at 10uM. Type of data set: cell-based. More on the design: test concentration 10 uM, cell line HepG2-A16-CD81EGFP. The note with it: human, HepG2-A16-CD81EGFP cells; read-out: INHIBITION
A digest of the protocol: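 Uninfected HepG2-A16-CD81EGFP cells, 3 × 10^3 per well, 1536-well, plated on prespotted compound at 10 μM final, parasite-free screening media added to match infected plates; puromycin 10 μM positive, DMSO 0.5% negative; run in parallel with 48 h PbLuc assay at 37 °C, 5% CO2; viability by CellTiter-Glo luminescence, normalized to controls.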
With `Cc1nnc([C@H]2CCN(CCCc3ccccc3)C2)o1`, the cytotoxicity at 10 µM stood at 2.87%.
The figure for `CCOC(=O)C(C)NC(=O)N1CCN(c2nc3ccccc3n2C)CC1` (stereo unspecified) is 3.39%; for `O=C(NC[C@@H]1CCCO1)c1cccnc1N1CCCC1c1ccccc1` (stereo partly specified) it is 3.95%; for `CN(CCc1ccccc1)C(=O)c1cccnc1OCC(F)(F)F` it is 13.5%.
`COc1ccc2[nH]c(C(=O)NCC3(N)CCCC3)cc2c1`: the cytotoxicity at 10 µM was found to be 4.3%.
For the molecule `COCCCN(Cc1ccccn1)S(=O)(=O)c1ccc(OC)cc1`, the cytotoxicity at 10 µM amounted to 5.85%.
Consider `CCc1c(-c2ccccc2)nc2c(c(C)c(C)n2CCN(C)C)c1N`, for which the cytotoxicity at 10 µM came out at 17.7%.
The figure for `Cc1nn(C)c2nc(C(C)C)cc(C(=O)Nc3n[nH]c(C4CC4)n3)c12` is -4.38%; for `O=C1CC(NS(=O)(=O)c2ccc(Cl)cc2)CN1` (stereo unspecified) it is 6.66%.
Turning to `CS(=O)(=O)C1CCN(S(=O)(=O)Cc2cccc(F)c2)CC1`, the cytotoxicity at 10 µM was -19.1%.
On to `O=C(Cc1cccs1)NCC1Cn2nnc(-c3ccoc3)c2CO1` (stereo unspecified), for which the cytotoxicity at 10 µM was 6.06%.
On to `CCN1C(=O)CC[C@@H]2[C@H]1CCN2S(=O)(=O)Cc1ccc(C)cc1`, for which the cytotoxicity at 10 µM came out at 0.0218%.
Regarding `CN(Cc1cn2c(n1)CN(C(=O)C1CCCO1)CC2)Cc1ccco1` (stereo unspecified), the cytotoxicity at 10 µM stood at 8.24%.
As for `O=C(NCC1CC1)C1CN(C(=O)c2ccco2)CC12CCOCC2` (stereo unspecified), the cytotoxicity at 10 µM was determined as 6.61%.
Consider `Cn1ncc2c1NC(=O)CC2c1ccc(O)cc1` (stereo unspecified), for which the cytotoxicity at 10 µM worked out at 24.3%.
For `Cn1cccc1C(=O)NCc1cnc2n1CCN(C(=O)N1CCCC1)C2`, the cytotoxicity at 10 µM is -5.61%.
The result for `Cc1c(-c2cc(-c3cnn(C)c3C)n(CC(=O)NC3CC3)n2)cnn1C` reads 9.26%.
For the molecule `CCn1nc(C)c2c1cnn2CC(=O)Nc1ccc(OC)cc1C`, the cytotoxicity at 10 µM is -80.1%.
The figure for `Cn1ncc(C(=O)O)c1C(=O)Nc1nc2ccccc2s1` is 7.9%; for `Cn1nc(C2CCN(C(=O)c3cnccn3)C2)cc1CCO` (stereo unspecified) it is 9.95%; for `O=C(CCc1cccnc1)N1CCCCC1c1ccn2ccnc2n1` (stereo unspecified) it is -4.28%.
The result for `CNc1cncc(C2CCCN2Cc2cccc(C)n2)n1` (stereo unspecified) reads -8.3%; that for `CO[C@H]1CCN(C(=O)c2ccc3oc(C)cc3c2)C[C@@]12CCCO2`, 25.9%; that for `CC(=O)N1CCN([C@@H]2CCC[C@@H](N(C)C(=O)C3CC3)[C@H]2O)CC1`, -5.97%.
The result for `Cc1cnn(CC(C)NCc2ccc(C#N)cc2F)c1` (stereo unspecified) reads -7.44%; that for `CC1CCCN(S(=O)(=O)NCCCn2ccc3ccccc32)C1` (stereo unspecified), 13.6%; that for `CC(NCc1cccc(NC(=O)C2CCCCC2)c1)c1cnn(C)c1` (stereo unspecified), -0.26%.
Regarding `Cc1ccc(-c2cc(C(=O)NCC3CCOC3)n[nH]2)s1` (stereo unspecified), the cytotoxicity at 10 µM was -4.09%.
Consider `Cc1nc(CC2CCCN(Cc3nc4ccccc4c(=O)[nH]3)C2)no1` (stereo unspecified), for which the cytotoxicity at 10 µM is -44%.
In the case of `Cc1cnc(C(=O)N2CCC(COCc3ccccc3)C2)cn1` (stereo unspecified), the cytotoxicity at 10 µM came to 7.54%.
The figure for `CC(C)(C)c1nc(CC(=O)NCCC(=O)Nc2ccncc2)cs1` is 12.8%; for `Cc1cn2c(CN(C)C(=O)c3nccnc3N)c(C)nc2s1` it is -4.12%; for `COc1cccc(C(=O)NCc2ccccc2S(=O)(=O)N(C)C)c1` it is -5.52%.
For `CNC(=O)CN1CCC(c2cc(OC)cc(OC)c2)C1` (stereo unspecified), the cytotoxicity at 10 µM turned out to be 4.38%.
The result for `CC(C)COc1cncc(NC(CO)c2ccco2)n1` (stereo unspecified) reads -5.08%; that for `COCc1noc(C2(c3ccc(Cl)cc3)CCOCC2)n1`, 1.86%; that for `c1ccc(-c2noc(CNC3CCCN(c4cccnn4)C3)n2)nc1` (stereo unspecified), 4.86%.
On to `CCc1nc(C(=O)N2CCN(CCc3ccc(OC)cc3)CC2)c[nH]1`, for which the cytotoxicity at 10 µM was -9.56%.
Take `CCc1nc(Cn2c(=O)n(C)c3ccccc32)no1`: the cytotoxicity at 10 µM is -45.1%.
For the molecule `Cc1cc(CNCCNS(C)(=O)=O)sc1Br`, the cytotoxicity at 10 µM is -4.6%.
In the case of `CCOCC(=O)Nc1nccn1Cc1ccc(Br)cc1`, the cytotoxicity at 10 µM was -44.8%.
As for `COc1cccc(CNCc2nnc3n2CC(C(F)(F)F)CC3)c1` (stereo unspecified), the cytotoxicity at 10 µM was 14%.
The result for `O=C(CCc1ccccn1)N1CCc2cc(Cl)cc(Cl)c2C1` reads -40.9%; that for `CC(C)N1CCC2(CC1)CC(c1cccnc1)C(=O)N2` (stereo unspecified), -67.2%; that for `COCCN1C[C@H]2[C@@H](C1)N(C(=O)COc1ccccc1)CC[C@H]2OC`, -1.34%.
`CNc1nc2c(s1)C(=O)CN(C(=O)[C@@H](N)Cc1cccc(OC)c1)C2`: the cytotoxicity at 10 µM is -4.08%.
For `CC(C)[C@H](NS(C)(=O)=O)C(=O)NCc1cc(-c2cccc(Cl)c2)nn1C`, the cytotoxicity at 10 µM is -5.47%.
The figure for `C=C(C)COc1cccc(CN(C)C(C)c2nccs2)c1` (stereo unspecified) is -49.2%.
As to `CC(=O)N1C[C@H]2CNC[C@@]2(C(=O)NCCNc2ccncc2C)C1`, the cytotoxicity at 10 µM was -6.4%.
Turning to `CN(Cc1cnn(C)c1)C1CCN(c2cccc(-c3cscn3)c2)CC1`, the cytotoxicity at 10 µM was -0.724%.
On to `O=C(c1ncc[nH]1)N1CCC(Cn2cc(-c3cccc(Cl)c3)nn2)CC1`, for which the cytotoxicity at 10 µM is -12.8%.
With `CN1CCC(Cc2noc(-c3cccc(OCC(N)=O)c3)n2)CC1`, the cytotoxicity at 10 µM was -4.42%.
The figure for `Cc1cc(CC(C)Nc2nc(C3CCCC3)nc3c2cnn3C)[nH]n1` (stereo unspecified) is -6.12%; for `CC(Cn1cncn1)NCCN1CCc2ccccc2C1` (stereo unspecified) it is -1.27%.
The figure for `CC(C)C1CN(S(=O)(=O)C2CC2)CCCN1Cc1ccc(F)cc1` (stereo unspecified) is 7.01%; for `CN(C)C(C(=O)N1CC(Oc2ccccc2F)C1)c1ccccc1F` (stereo unspecified) it is -0.598%; for `NC(=O)CN1CC2(CCC1=O)CCN(Cc1ccc(Cl)c(F)c1)CC2` it is -5%.
The figure for `CCNc1ccnc(NC2CCN(C(=O)c3ccc(C)cc3)CC2)n1` is 5.09%.
As for `COc1ccc(OC)c(-n2cnnc2CN)c1`, the cytotoxicity at 10 µM was -4.4%.
The result for `COc1ccccc1OCCCc1cc(C#N)ccn1` reads -11.5%; that for `CC(=O)Nc1ccc(CNC(=O)CNCc2nnc(C)o2)cc1`, 10.7%; that for `O=C(c1cccnc1N1CCOC(c2ccc(Cl)cc2)C1)N1CCCC1` (stereo unspecified), 7.21%.
`CCc1n[nH]c(C(=O)N2CCCC3(CN(C)C(=O)O3)C2)c1C` (stereo unspecified): the cytotoxicity at 10 µM is -44.7%.
Regarding `CC(CN1CCC2(CC1)c1nc[nH]c1CCN2S(C)(=O)=O)C(F)(F)F` (stereo unspecified), the cytotoxicity at 10 µM is -8.51%.
The result for `O=C1CCC2(CCCN(C(=O)c3cscn3)C2)CN1CCc1c[nH]cn1` (stereo unspecified) reads -13%; that for `NC(=O)C1CCN(C(=O)c2cccc(CN3CCOCC3)c2)CC1`, -20%; that for `Cc1ccccc1N1CCN(C(=O)c2ccc[nH]2)C(C)C1` (stereo unspecified), -8.68%.
The result for `Clc1ccc(C2NCCc3cc4c(cc32)OCCO4)cc1` (stereo unspecified) reads -16.3%; that for `O=C1NCC2(CCCN(CCc3ccccc3)C2)Oc2ccccc21` (stereo unspecified), 2.93%; that for `Cc1cccc(N2CCN(C(=O)CCc3c(C)noc3Cl)CC2)c1`, -9.73%.
Consider `CCc1noc(C)c1C(=O)N1CCCC1Cn1cccn1` (stereo unspecified), for which the cytotoxicity at 10 µM was -3.04%.
Take `O=C1COc2cc(C(=O)NS(=O)(=O)c3ccc(F)cc3)ccc2N1`: the cytotoxicity at 10 µM was -8.47%.
`CCN(CC1CCOC1)C(=O)c1ccccc1S(C)(=O)=O` (stereo unspecified): the cytotoxicity at 10 µM is -0.945%.
As to `Cc1csc(N2CCN(CC(=O)NC3CCOCC3)CC2C)n1` (stereo unspecified), the cytotoxicity at 10 µM is -7.13%.
The figure for `NC(=O)C1CCN(CCc2ccc(NC(=O)C3CC3)cc2)CC1` is -7.72%; for `CC(C)n1cc(CN2CCCN(C(=O)COC3CCCC3)CC2)cn1` it is -15.5%; for `CCc1nnc2n1CCN(CC(=O)Nc1cc(C)nn1C)C2` it is 6.98%.
For the molecule `CCN(Cc1ccc2c(c1)OCCO2)C(=O)NC(C)Cn1cccn1` (stereo unspecified), the cytotoxicity at 10 µM was -10.6%.
In the case of `COc1cc(CNc2cc(N3CCCC3CO)ncn2)ccn1` (stereo unspecified), the cytotoxicity at 10 µM is -28.5%.
As to `O=C1NCC(C(=O)Nc2ncc(Cc3ccccc3)s2)N1` (stereo unspecified), the cytotoxicity at 10 µM is 5.92%.
On to `CC(C(=O)NCc1ccc(N2CCCC2)nc1)S(C)(=O)=O` (stereo unspecified), for which the cytotoxicity at 10 µM is -13.4%.
For the molecule `COc1ccc(CCCNCc2c(C)nn(C)c2N(C)C)cc1OC`, the cytotoxicity at 10 µM is -19.2%.
On to `c1cnn(CC2CN(Cc3nc(-c4ccoc4)no3)CCO2)c1` (stereo unspecified), for which the cytotoxicity at 10 µM is -23.8%.
`CN1CCOC(CNCc2csc(C3CCCC3)n2)C1` (stereo unspecified): the cytotoxicity at 10 µM is -0.383%.
Regarding `CS(=O)(=O)N1CCC(NC(=O)COc2ccc(Br)cc2Cl)CC1`, the cytotoxicity at 10 µM worked out at 3.25%.
`Cc1ccc(C(=O)N2CCCC(c3nncn3C)C2)c(C)c1` (stereo unspecified): the cytotoxicity at 10 µM is -14.1%.
As to `Cn1cc(C2CCCN2CCCc2nc(-c3cccs3)no2)cn1` (stereo unspecified), the cytotoxicity at 10 µM is -6.88%.
The result for `Cc1cc(C(=O)NCc2cccnc2OC(C)C)no1` reads -7.37%; that for `COCC1CN(Cc2ccncc2)Cc2nnn(CC3CC3)c21` (stereo unspecified), -5.91%.
Regarding `Cn1ccnc1CN1CC[C@@H](NS(C)(=O)=O)[C@@H]1Cc1ccccc1`, the cytotoxicity at 10 µM was -77.2%.
The result for `Cn1cnc2c1C(COCC1CCOCC1)CN(C(=O)C1CC=CC1)C2` (stereo unspecified) reads -75.5%; that for `Cn1cncc1CNC1CC2(CCN(CC3CC3)CC2)c2ccccc21` (stereo unspecified), 0.565%; that for `CS(=O)(=O)N1CCOCC2(CN(Cc3nccs3)CCO2)C1` (stereo unspecified), 7.49%.
Take `CC(C)N(C)Cc1cncc2c1CCN(C(=O)c1ccccc1F)C2`: the cytotoxicity at 10 µM amounted to 2.35%.
For `CCc1ccc(NC(=O)N2C[C@@H]3C[C@H](C(=O)N4CCCC4)[C@H](C2)O3)cc1`, the cytotoxicity at 10 µM was -6.71%.
As for `CN(C)S(=O)(=O)N1C[C@H]2CC[C@@H](C1)N(Cc1ccc3nsnc3c1)C2`, the cytotoxicity at 10 µM was -7.7%.
